pIC50: −log10 of the molar value.
Key:
[1] = biological target: T1, Neurogenic locus notch homolog protein 1 (Homo sapiens, UniProt P46531); test: Inhibition of Notch1 deltaE mutant (unknown origin) expressed in HEK293 cells after 16 hrs by […] luciferase reporter gene assay; assay type: cell-based
Target sequence in this assay (P46531 19-2555 limits assumed): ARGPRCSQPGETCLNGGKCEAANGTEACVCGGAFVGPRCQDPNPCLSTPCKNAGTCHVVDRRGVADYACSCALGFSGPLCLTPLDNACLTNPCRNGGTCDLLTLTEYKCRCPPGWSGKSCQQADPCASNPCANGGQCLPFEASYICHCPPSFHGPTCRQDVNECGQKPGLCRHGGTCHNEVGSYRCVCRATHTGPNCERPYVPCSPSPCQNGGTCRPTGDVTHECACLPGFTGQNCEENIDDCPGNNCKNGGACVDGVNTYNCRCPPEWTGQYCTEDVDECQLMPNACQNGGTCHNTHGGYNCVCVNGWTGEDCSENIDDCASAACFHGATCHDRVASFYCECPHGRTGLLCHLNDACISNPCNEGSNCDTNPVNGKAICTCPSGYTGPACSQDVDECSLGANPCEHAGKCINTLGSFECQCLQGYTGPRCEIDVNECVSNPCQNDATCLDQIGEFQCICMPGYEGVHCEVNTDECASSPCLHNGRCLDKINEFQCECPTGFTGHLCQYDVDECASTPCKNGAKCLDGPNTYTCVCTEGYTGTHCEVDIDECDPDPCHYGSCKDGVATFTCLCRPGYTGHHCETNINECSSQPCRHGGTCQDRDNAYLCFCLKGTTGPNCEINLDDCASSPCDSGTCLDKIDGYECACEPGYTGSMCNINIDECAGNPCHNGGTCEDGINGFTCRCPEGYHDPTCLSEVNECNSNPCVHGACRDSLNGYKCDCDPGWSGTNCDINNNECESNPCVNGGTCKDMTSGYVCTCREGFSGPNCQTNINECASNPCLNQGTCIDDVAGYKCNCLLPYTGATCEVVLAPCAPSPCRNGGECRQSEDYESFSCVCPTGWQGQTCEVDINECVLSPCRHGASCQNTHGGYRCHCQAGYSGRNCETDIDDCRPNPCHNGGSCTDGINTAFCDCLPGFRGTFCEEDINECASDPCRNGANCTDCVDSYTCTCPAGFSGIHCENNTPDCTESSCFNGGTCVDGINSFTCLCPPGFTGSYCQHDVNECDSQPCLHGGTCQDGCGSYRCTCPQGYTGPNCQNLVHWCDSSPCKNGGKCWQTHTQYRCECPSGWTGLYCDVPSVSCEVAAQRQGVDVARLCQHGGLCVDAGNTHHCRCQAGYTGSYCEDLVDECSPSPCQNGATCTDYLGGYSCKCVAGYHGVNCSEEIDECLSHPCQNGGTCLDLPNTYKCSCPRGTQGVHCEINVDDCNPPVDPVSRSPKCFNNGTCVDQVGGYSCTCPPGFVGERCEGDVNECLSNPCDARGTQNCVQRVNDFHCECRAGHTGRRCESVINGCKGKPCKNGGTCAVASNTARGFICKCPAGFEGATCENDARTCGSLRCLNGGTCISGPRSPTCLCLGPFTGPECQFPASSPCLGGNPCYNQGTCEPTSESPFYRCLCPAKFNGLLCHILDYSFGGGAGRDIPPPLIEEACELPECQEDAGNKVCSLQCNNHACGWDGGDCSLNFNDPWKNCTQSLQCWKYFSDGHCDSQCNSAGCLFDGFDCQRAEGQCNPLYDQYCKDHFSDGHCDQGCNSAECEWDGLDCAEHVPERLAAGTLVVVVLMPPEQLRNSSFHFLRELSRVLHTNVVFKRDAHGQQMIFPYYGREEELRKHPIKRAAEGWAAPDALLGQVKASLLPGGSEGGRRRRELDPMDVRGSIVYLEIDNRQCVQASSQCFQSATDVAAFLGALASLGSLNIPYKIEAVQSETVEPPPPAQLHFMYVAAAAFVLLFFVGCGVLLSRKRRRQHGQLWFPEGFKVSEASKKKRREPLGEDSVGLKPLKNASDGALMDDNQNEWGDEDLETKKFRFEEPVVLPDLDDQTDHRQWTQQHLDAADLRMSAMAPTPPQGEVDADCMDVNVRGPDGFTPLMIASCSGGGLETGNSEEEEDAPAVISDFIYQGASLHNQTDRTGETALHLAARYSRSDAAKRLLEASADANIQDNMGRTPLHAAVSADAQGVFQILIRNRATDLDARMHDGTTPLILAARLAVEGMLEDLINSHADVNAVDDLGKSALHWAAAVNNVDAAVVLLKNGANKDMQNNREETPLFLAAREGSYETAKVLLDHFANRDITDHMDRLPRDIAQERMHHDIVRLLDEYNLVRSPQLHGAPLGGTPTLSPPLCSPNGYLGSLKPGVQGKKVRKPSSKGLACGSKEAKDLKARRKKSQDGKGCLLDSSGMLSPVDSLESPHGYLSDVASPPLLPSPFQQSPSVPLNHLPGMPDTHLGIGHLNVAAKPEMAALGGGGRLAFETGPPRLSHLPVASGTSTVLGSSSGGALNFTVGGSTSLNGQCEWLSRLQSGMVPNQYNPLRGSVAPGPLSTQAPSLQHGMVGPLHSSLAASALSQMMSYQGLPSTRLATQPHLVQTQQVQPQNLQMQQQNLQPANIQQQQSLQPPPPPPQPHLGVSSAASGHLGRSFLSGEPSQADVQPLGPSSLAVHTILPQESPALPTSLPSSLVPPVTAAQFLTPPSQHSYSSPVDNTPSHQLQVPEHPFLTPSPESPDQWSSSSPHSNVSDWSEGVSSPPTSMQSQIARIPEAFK

HCT-116 [2] = test: Antiproliferative activity against human HCT116 cells after 72 hrs by SYBR green dye based fluorescence assay; assay type: functional, cell-based; conditions: for pIC50: HCT-116, 72 h
How it was run: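 HCT-116 colon cancer cells were incubated for 72 h with a concentration series of test agent, with a vehicle-treated control. Proliferation was measured, and the IC50 was derived from the dose-response curve.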

[3] = biological target: T1, Neurogenic locus notch homolog protein 1; test: Potency index, ratio of FLI-06 IC50 to compound IC50 for inhibition of Notch1 deltaE mutant (unknown origin)
Target sequence in this assay (P46531 whole entry): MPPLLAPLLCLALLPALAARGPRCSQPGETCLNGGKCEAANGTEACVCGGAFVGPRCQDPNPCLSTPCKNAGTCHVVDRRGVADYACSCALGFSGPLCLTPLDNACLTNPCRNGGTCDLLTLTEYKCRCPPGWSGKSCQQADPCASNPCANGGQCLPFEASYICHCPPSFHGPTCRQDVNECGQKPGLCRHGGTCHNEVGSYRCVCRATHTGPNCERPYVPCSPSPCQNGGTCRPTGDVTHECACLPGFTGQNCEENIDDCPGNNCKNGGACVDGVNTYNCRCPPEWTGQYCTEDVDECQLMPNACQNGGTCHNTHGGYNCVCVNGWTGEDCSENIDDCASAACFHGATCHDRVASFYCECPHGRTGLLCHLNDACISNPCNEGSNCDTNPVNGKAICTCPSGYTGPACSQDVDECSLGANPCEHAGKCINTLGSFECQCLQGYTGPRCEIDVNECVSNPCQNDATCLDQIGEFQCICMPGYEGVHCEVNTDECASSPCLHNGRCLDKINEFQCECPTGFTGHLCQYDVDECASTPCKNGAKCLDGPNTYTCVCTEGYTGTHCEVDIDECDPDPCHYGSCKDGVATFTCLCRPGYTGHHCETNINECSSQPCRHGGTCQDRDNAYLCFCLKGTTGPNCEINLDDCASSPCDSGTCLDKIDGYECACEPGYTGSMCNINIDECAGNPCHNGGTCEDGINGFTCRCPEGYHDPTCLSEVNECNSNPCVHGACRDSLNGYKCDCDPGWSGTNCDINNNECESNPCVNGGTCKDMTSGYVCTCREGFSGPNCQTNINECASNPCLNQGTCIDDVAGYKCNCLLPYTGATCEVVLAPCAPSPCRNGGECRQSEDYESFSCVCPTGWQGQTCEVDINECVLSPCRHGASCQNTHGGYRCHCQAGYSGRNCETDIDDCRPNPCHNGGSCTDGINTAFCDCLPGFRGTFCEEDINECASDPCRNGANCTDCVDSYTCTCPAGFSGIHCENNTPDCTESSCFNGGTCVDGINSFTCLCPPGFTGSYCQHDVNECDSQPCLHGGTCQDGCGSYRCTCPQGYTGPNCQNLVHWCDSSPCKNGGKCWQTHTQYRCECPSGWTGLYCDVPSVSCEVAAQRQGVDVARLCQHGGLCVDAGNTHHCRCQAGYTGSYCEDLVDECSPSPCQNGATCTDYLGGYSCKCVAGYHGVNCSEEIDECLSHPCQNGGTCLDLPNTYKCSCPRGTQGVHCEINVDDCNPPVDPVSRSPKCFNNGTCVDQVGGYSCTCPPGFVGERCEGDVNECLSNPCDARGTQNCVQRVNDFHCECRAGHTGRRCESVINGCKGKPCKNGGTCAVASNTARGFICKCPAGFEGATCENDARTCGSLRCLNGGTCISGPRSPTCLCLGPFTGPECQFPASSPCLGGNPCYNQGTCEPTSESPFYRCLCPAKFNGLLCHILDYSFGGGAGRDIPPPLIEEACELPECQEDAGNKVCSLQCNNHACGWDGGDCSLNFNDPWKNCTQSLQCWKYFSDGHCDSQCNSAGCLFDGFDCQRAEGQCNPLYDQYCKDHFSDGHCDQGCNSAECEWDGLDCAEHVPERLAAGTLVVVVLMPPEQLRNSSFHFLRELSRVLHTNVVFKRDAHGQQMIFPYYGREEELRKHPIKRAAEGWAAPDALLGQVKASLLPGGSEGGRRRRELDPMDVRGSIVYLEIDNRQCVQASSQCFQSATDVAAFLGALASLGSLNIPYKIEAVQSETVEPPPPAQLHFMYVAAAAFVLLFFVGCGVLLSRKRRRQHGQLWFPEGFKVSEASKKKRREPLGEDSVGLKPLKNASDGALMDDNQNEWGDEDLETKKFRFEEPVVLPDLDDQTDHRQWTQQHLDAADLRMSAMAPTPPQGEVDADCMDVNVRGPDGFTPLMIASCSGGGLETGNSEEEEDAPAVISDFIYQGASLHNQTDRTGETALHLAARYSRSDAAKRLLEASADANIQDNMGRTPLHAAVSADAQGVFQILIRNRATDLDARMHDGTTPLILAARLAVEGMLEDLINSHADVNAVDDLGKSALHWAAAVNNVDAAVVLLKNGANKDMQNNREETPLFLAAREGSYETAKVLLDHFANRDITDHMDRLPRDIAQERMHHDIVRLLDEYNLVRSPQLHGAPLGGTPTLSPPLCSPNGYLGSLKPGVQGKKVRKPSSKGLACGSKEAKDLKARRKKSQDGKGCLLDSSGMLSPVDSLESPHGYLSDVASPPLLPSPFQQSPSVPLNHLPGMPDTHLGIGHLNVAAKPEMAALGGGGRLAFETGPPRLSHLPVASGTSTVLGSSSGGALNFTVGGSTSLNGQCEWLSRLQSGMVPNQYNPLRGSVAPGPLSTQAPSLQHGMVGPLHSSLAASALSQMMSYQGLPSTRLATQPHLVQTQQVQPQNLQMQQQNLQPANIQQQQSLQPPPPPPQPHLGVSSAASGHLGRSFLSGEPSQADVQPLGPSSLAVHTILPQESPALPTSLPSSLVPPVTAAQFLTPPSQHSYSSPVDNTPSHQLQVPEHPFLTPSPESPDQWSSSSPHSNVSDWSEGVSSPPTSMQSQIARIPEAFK

HCT-116 [4] = test: Potency index, ratio of DAPM IC50 to compound IC50 for antiproliferative activity against human HCT116 cells; assay type: functional

pIC50 [1]	SMILES	also measured
4.36	CC1=C(C(=O)OC2CCCCC2)C(c2cccc(C#N)c2)C2=C(CC(C)(C)CC2=O)N1 (configuration not stated)	–
4.91	CC1=C(C(=O)OC2CCCCC2)C(c2ccc3c(c2)OCCO3)C2=C(CC(C)(C)CC2=O)N1 (configuration not stated)	–
5.60	CC1=C(C(=O)OC2CCCCC2)C(c2ccc([N+](=O)[O-])cc2)C2=C(CC(C)(C)CC2=O)N1 (configuration not stated)	Activity (HCT-116 [2]): Dose-dependent effect; pIC50 (HCT-116 [2]): 5.74
6.11	CC1=C(C(=O)OCC2CCN(C(=O)OC(C)(C)C)CC2)C(c2cccc(-c3ccc4[nH]ccc4c3)c2)C2=C(CC(C)(C)CC2=O)N1 (configuration not stated)	–
6.07	CC1=C(C(=O)OCc2cnccn2)C(c2cccc(Br)c2)C2=C(CC(C)(C)CC2=O)N1 (configuration not stated)	–
6.44	CC1=C(C(=O)OCC2CCN(C(=O)OC(C)(C)C)CC2)C(c2cccc(Br)c2)C2=C(CC(C)(C)CC2=O)N1 (configuration not stated)	–
6.89	CC1=C(C(=O)OCC2CCN(C(=O)OC(C)(C)C)CC2)[C@H](c2cccc(Br)c2)C2=C(CC(C)(C)CC2=O)N1	Ratio IC50 [3]: 20; Activity (HCT-116 [2]): Dose-dependent effect; pIC50 (HCT-116 [2]): 6.66; Ratio IC50 (HCT-116 [4]): 55
6.66	CC1=C(C(=O)OCC2CCN(C(=O)OC(C)(C)C)CC2)C(c2cccc(C#N)c2)C2=C(CC(C)(C)CC2=O)N1 (configuration not stated)	–
–	COC(=O)[C@@H](NC(=O)[C@H](C)NC(=O)Cc1cc(F)cc(F)c1)c1ccccc1	Activity (HCT-116 [2]): Dose-dependent effect; pIC50 (HCT-116 [2]): 4.92
< 5.00	CC1=C(C(=O)OCC2CCN(C(=O)OC(C)(C)C)CC2)C(c2cccc([N+](=O)[O-])c2)C2=C(CC(C)(C)CC2=O)N1 (configuration not stated)	–
5.53	CC1=C(C(=O)OCCC2CCN(C(=O)OC(C)(C)C)CC2)C(c2cccc(Br)c2)C2=C(CC(C)(C)CC2=O)N1 (configuration not stated)	–
< 5.00	CC1=C(C(=O)OC23CC4CC(CC(C4)C2)C3)C(c2cccc(Br)c2)C2=C(CC(C)(C)CC2=O)N1 (configuration not stated)	–
6.19	CC1=C(C(=O)OCC2CCN(C(=O)OC(C)(C)C)CC2)C(c2cc(Cl)cc(Cl)c2)C2=C(CC(C)(C)CC2=O)N1 (configuration not stated)	–
5.59	CC1=C(C(=O)OCC2CCN(C(=O)OC(C)(C)C)CC2)[C@@H](c2cccc(Br)c2)C2=C(CC(C)(C)CC2=O)N1	–
6.12	CC1=C(C(=O)OCC2CCN(C(=O)OC(C)(C)C)CC2)C(c2cccc(C(F)(F)F)c2)C2=C(CC(C)(C)CC2=O)N1 (configuration not stated)	–
5.48	CC1=C(C(=O)OCC2CCN(C(=O)OC(C)(C)C)CC2)C(c2cccc(C(C)C)c2)C2=C(CC(C)(C)CC2=O)N1 (configuration not stated)	–
5.37	CC1=C(C(=O)OCc2ccc(C(C)(C)C)cc2)C(c2cccc(Br)c2)C2=C(CC(C)(C)CC2=O)N1 (configuration not stated)	–
5.82	CC1=C(C(=O)OCC2CCN(C(=O)OC(C)(C)C)CC2)C(c2ccc3c(c2)OCCO3)C2=C(CC(C)(C)CC2=O)N1 (configuration not stated)	–
< 5.00	CC1=C(C(=O)OC2CCN(C(=O)OC(C)(C)C)CC2)C(c2cccc(Br)c2)C2=C(CC(C)(C)CC2=O)N1 (configuration not stated)	–
5.38	CC1=C(C(=O)OC2CCCCC2)C(c2cccc(Br)c2)C2=C(CC(C)(C)CC2=O)N1 (configuration not stated)	–
6.48	CC1=C(C(=O)OCC2CCN(C(=O)OC(C)(C)C)CC2)C(c2ccc3ccccc3n2)C2=C(CC(C)(C)CC2=O)N1 (configuration not stated)	–
< 5.00	CC1=C(C(=O)OCC2CCN(C(=O)OC(C)(C)C)CC2)C(c2ccc(Br)cc2F)C2=C(CC(C)(C)CC2=O)N1 (configuration not stated)	–
4.83	CC1=C(C(=O)OC2CCCCC2)C(c2cccc(C(F)(F)F)c2)C2=C(CC(C)(C)CC2=O)N1 (configuration not stated)	–
< 5.00	CC1=C(C(=O)OCC2CCN(C(=O)OC(C)(C)C)CC2)C(c2ccc(-c3ccccc3)cc2)C2=C(CC(C)(C)CC2=O)N1 (configuration not stated)	–
< 5.00	CC1=C(C(=O)O[C@H](CC#N)c2ccccc2)C(c2cccc(Br)c2)C2=C(CC(C)(C)CC2=O)N1 (some centres not stated)	–

— ChEMBL document CHEMBL4265915, “b-Annulated 1,4-dihydropyridines as Notch inhibitors” (Bioorg Med Chem Lett, 2018)
